Source: PubChem
HNF4A DNA FP: change in binding of human HNF4 alpha to DNA; P41235; HNF4a-FITC DNA binding, fluorescence polarization, 1 h; activity change, % at 10 µM; hit rate 0.3% among 360,000; AID 1224865; in the data active means activity change above about 30%, passing the limit was not always enough
Rpn11 block: inhibitors of human proteasome Rpn11; O00487; human 26S proteasome, Ub4-pepOG fluorescence polarization; 20S core pre-blocked with epoxomicin; inhibition, % at 20 µM; hit rate 0.59% among 360,000; AID 588493;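 active means inhibition at 20 µM, scaled to each plate's controls, above about 33%, limit read from the data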
Rin1-Abl PPI inh: inhibitors of human Rin1-Abl protein interaction. hit rate 0.4% among 360,000. inhibition, % at 7.35 µM. TR-FRET Rin1/Abl binding, biochemical; in the data active means inhibition above about 5%, passing the limit was not always enough
CSN deneddyl inh: inhibitors of human CSN-mediated cullin deneddylation; inhibition, % at 12.5 µM; Q92905; Purified CSN, SCF-Nedd8-OG deneddylation, fluorescence polarization; hit rate 0.38% among 360,000; AID 651999;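 active means pattern-corrected inhibition above about 35%, with an unprinted fluorescence ratio check between 0.5 and 1.5, limit read from the data, passing the limit was not always enough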
Target sequence (Q92905 whole entry, looked up, one chain of several): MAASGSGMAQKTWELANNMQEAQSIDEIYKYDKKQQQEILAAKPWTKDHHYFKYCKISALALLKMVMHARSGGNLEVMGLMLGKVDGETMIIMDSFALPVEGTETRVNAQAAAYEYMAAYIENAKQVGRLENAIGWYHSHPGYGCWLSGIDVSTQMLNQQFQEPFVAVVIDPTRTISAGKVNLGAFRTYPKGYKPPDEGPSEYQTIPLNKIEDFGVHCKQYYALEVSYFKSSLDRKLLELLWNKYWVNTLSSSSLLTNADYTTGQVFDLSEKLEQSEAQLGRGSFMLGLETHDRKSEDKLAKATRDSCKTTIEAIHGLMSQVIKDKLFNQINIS
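Material: purified human Csn5 enzyme expressed in HEK293T cells / Medium: Tris buffer pH 7.5, NaCl, DTT, Tween-20, trehalose, ovalbumin / Compound dosing: 12.5 µM single point / Schedule: 90 min incubation of compound, enzyme and substrate at room temperature / Signal: fluorescence polarization of the substrate / Control set: no-enzyme wells high, enzyme-with-substrate wells low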
Neddylation inh: inhibitors of human cullin neddylation. hit rate 0.58% among 360,000. AID 651699. P61081+Q13564. inhibition, % at 25 µM. TR-FRET cullin neddylation, biochemical; in the data active means inhibition above about 36%
TPT1 inh: C. albicans TPT1 enzyme inhibition; hit rate 0.81% among 300,000; inhibition, % at 5 µM; recombinant caTPT1, FP RNA substrate dephosphorylation; AID 1962;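 active means inhibition above the mean of all tested compounds plus 3 SD, set per screening campaign, cut at about 24% in these data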
caTPT1 confirm: confirmation of Candida albicans TPT1 inhibitors; hit rate 74% among 2,400; shares compounds with TPT1 inh; inhibition, % at 5 µM; recombinant caTPT1, fluorescence polarization, RNase T1 coupled;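 active means inhibition above the primary screen limit, the mean inhibition of all tested compounds plus 3 SD, cut at about 25% in these data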
RNase T1 inh: RNase T1 inhibition in TPT1 counter-screen. AID 2153. shares compounds with TPT1 inh. hit rate 83% among 2,400. RNase T1 cleavage, fluorescence polarization, 1536-well. inhibition, % at 5 µM;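 active means inhibition above the solvent-only control well mean plus 3 SD, limit set per screening run, cut at about 23% in these data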;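 further: inhibitors block cleavage so intact labeled substrate keeps polarization high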
Target sequence (P00651 whole entry, looked up): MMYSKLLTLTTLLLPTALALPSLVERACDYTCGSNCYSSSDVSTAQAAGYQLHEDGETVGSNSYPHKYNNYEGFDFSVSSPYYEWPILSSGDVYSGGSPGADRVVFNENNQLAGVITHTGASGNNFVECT
Rpn11 inh conf: Rpn11 inhibition confirmation, single concentration; shares compounds with Rpn11 block; purified human 26S proteasome, Ub4-pepOG fluorescence polarization; proteasome pretreated with epoxomicin; inhibition, % at 20 µM; hit rate 29% among 1,900; AID 602318
MMP-2 counter-1: blocks human MMP-2, flagging nonselective RPN11 hits; shares compounds with Rpn11 block; recombinant MMP-2, FRET peptide cleavage fluorescence; inhibition, % at 20 µM; hit rate 4% among 1,900;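 further: human MMP-2 activated beforehand with APMA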
Thrombin inh: blocks bovine thrombin, flagging nonselective RPN11 hits; shares compounds with Rpn11 block; bovine thrombin cleavage of Ub4-pepOG, fluorescence polarization; inhibition, % at 20 µM; hit rate 13% among 1,900; AID 602333;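 active means mean inhibition at least 40% at 20 µM, or signal 3 deviations below plate average, so some actives read negative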
CSN deneddyl val: validation of inhibitors of human CSN-mediated cullin deneddylation | shares compounds with CSN deneddyl inh | Csn5 deneddylation of SCF-Nedd8OG, fluorescence polarization, 90 min | inhibition, % at 16.6 µM | hit rate 62% among 540 | AID 720654; in the data active means inhibition above about 50%
MMP-2 counter-2: MMP-2 (human) inhibition, counter-screen for CSN hits. recombinant MMP-2, FRET substrate fluorescence, 60 min. shares compounds with CSN deneddyl inh. inhibition, % at 16.6 µM. hit rate 33% among 540;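 active means corrected plate-normalized z-score of 5 or more, or -5 or less, or inhibition of 15% or more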
Thrombin counter: counter-screen for CSN deneddylation inhibitors: bovine thrombin inhibition. shares compounds with CSN deneddyl inh. bovine thrombin cleavage of Ub4-pepOG, fluorescence polarization. inhibition, % at 16.6 µM. hit rate 49% among 540;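 active means inhibition at or above a set limit, with a fluorescence interference ratio between 0.5 and a set maximum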
Hits are given with their value; - = inactive; . = no result shown. An excerpt weighted towards active compounds, which were near 2.4% of everything screened. Unless noted, no stated cut-off is given here; in the data, active means inhibition above about 40%; inactive means the rest.

SMILES | HNF4A DNA FP | Rpn11 block | Rin1-Abl PPI inh | CSN deneddyl inh | Neddylation inh | TPT1 inh | caTPT1 confirm | RNase T1 inh | CSN deneddyl val | MMP-2 counter-2 | Thrombin counter | others
O=C(CN1C(=O)/C(=C/c2ccco2)SC1=S)Nc1ccc(C(=O)O)c(O)c1 | - | 91 | - | 61 | - | 28 | - | - | 54 | 18 | 30 | Rpn11 inh conf=43;MMP-2 counter-1=-;Thrombin inh=-
Cn1cccc1/C=C1\CC(C(C)(C)C)C/C(=C\c2cccn2C)C1=O (configuration not stated) | - | . | - | 97 | - | 176 | 162 | 149 | 93 | -34 | -
O=C(/C=C/c1ccc(Cl)cc1Cl)c1ccc[nH]1 | - | - | - | - | - | - | . | . | . | . | .
Cc1c(Cl)c(C(F)(F)F)nn1CC(=O)NCc1ccco1 | - | - | - | - | - | - | . | . | . | . | .
NS(=O)(=O)c1ccc(-c2ccc(/C=C3\SC(=S)N(C4CCS(=O)(=O)C4)C3=O)o2)cc1 (configuration not stated) | - | . | - | 70 | - | 109 | 154 | 142 | 87 | -46 | -
COc1cccc(/C=N/N2CCOCC2)c1O | - | - | - | - | - | - | . | . | . | . | .
N#CC1=C(N)SC(N)=C(C#N)C1c1ccnc2ccccc12 | 39 | . | - | 45 | - | 103 | 74 | 85 | 135 | - | 30
O=C(NCC(=O)N1CCN(S(=O)(=O)/C=C/c2ccccc2)CC1)c1ccc(Cl)cc1 | - | - | - | - | - | - | . | . | . | . | .
N#Cc1c(NC(=O)/C=C/C(=O)O)sc2c1CCN(Cc1ccccc1)C2 | - | . | - | 42 | . | 122 | 61 | 72 | - | - | 46
Cc1ccc2c(c1)N(CC(=O)N1CCCCC1)C(=O)CO2 | - | - | - | - | - | - | . | . | . | . | .
O=C(CCCN1C(=O)/C(=C\c2ccco2)SC1=S)Nc1ccc(O)cc1C(=O)O | - | 40 | - | 48 | - | 27 | - | - | 66 | 24 | 23 | Rpn11 inh conf=-;MMP-2 counter-1=-;Thrombin inh=-
Cc1[nH]c2ccccc2c1/C=N/Nc1ccc([N+](=O)[O-])cc1 | 68 | 119 | - | 49 | - | 95 | 100 | 102 | 75 | - | 44 | Rpn11 inh conf=83;MMP-2 counter-1=-;Thrombin inh=81
Cc1cc(N2CCCC2)ccc1/C=C1/C(=O)N(C)C(=S)N1C | - | 43.3 | - | - | - | 73.5 | 67.3 | 76.5 | . | . | . | Rpn11 inh conf=-;MMP-2 counter-1=-;Thrombin inh=-
COc1ccc(NC(=O)Cc2ccc(C)c(C)c2)cc1Cl | - | - | - | - | - | - | . | . | . | . | .
CCOC(=O)CSc1nc2ccccc2n1C(=O)OCC | - | 45.9 | - | - | - | 38.7 | 37.0 | 47.4 | . | . | . | Rpn11 inh conf=51.1;MMP-2 counter-1=-;Thrombin inh=-
CN(C)S(=O)(=O)c1ccc2c(c1)/C(=C/c1cc3c([nH]1)CCCC3)C(=O)N2 | - | . | - | 54 | - | 153 | 155 | 145 | 75 | - | -
O=c1oc(/C=C/c2ccc([N+](=O)[O-])s2)nc2ccccc12 | - | 81 | - | 50 | - | 60 | 59 | 70 | 189 | - | 25
Cc1ccccc1-c1cc(=O)c2c(O)cccc2o1 | - | - | - | - | - | - | . | . | . | . | .
N=C1/C(=C\c2ccc(-c3cccc(Cl)c3)o2)C(=O)N=C2SC=C(c3ccccc3)N12 | - | 66 | - | 38 | - | 60 | 44 | 56 | 64 | - | 23 | Rpn11 inh conf=73;MMP-2 counter-1=-;Thrombin inh=49
C[C@@H]1C(=O)O[C@H]2CC34[C@H]5C[C@@H](C(C)(C)C)[C@]36[C@@H](OC(=O)[C@@H]6O)O[C@@]4(C(=O)O5)[C@]21O (some centres not stated) | - | - | - | - | - | - | . | . | . | . | .
COc1ccccc1N1N=C(c2ccc([N+](=O)[O-])cc2)CC1c1ccccc1 (configuration not stated) | 47 | . | - | 38 | - | 52 | 46 | 57 | 107 | - | 25
O=C(O)c1cccc(-c2ccc(/C=c3/sc4nc5ccccc5n4c3=O)o2)c1 | 38 | . | - | 129 | - | 97 | 118 | 121 | - | 19 | 78
COc1ccc(C(=O)COC(=O)CNC(=O)c2ccc(OC)cc2)cc1 | - | - | - | - | - | - | . | . | . | . | .
O=C(O)CCCCCN1C(=O)/C(=C\c2ccc(-c3ccc(Cl)cc3)o2)SC1=S | - | . | - | 61 | - | 27 | 65 | 81 | 74 | 16 | 25
Cc1ccc(Nc2cc(Cl)nc(N)n2)c([N+](=O)[O-])c1 | - | - | - | - | - | . | . | . | . | . | .
COc1ccccc1-n1cc([C@@H]2C[C@H]3CN(c4ccccc4)C(=O)[C@]34CCCN24)cn1 | 64.7 | . | - | 54.4 | - | 60.4 | 46.6 | 61.0 | 69.4 | - | 36.6
CCN1C(=O)/C(=C/C=C2\N(CC)c3cc(S(=O)(=O)N(C)C)ccc3N2c2ccccc2)SC1=S | - | . | - | 75 | - | 136 | 94 | 94 | 63 | - | 34
CC1(C)CC(=O)N(c2ccc(Cl)c(Cl)c2)C(=O)C1 | - | - | - | - | - | - | . | . | . | . | .
Cc1cc(C)nc(NN2C(=O)/C(=C/c3ccc(O)cc3)SC2=S)n1 | 94 | . | - | 92 | - | 58 | 68 | 71 | - | - | 83
Cc1cccc(NC(=O)CCc2nc3sc4c(c3c(=O)[nH]2)CCCC4)n1 | - | - | - | - | - | - | . | . | . | . | .
